PG9 binder – binds the HIV-1 gp120 antibody PG9. TR-FRET gp120-PG9 antibody binding. inhibition, % at 6.7 µM. actives 0.43% (n = 360,000); in the data active = inhibition above about 8.5%
Rev-erbA mod – modulates human Rev-erb alpha binding to DNA | P20393 | Rev-erbα–FITC-DNA binding, fluorescence polarization, 90 min | activity, % at 10 µM | actives 0.79% (n = 370,000);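 active = activity above about 14%, limit read from the data; passing the limit was not always enough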;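 note: 0% = DMSO wells with 35 nM protein and 100% = DMSO wells with 750 nM protein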
NR2E3 ag-1 – activates human NR2E3 receptor. inhibition of corepressor binding, % at 3.98 µM. Q9Y5X4. actives 0.35% (n = 360,000). CHO-S Gal4-NCOR/VP16-NR2E3 two-hybrid, luciferase;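 active = inhibition above the mean of all tested compounds plus 3 SD, cut at about 70% in these data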;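 note: 0% = DMSO with NR2E3 transfected cells and 100% = cells lacking NR2E3 construct; higher means lower luciferase signal from less NR2E3 corepressor binding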
Target sequence (Q9Y5X4 whole entry, looked up, the tested form may be a part): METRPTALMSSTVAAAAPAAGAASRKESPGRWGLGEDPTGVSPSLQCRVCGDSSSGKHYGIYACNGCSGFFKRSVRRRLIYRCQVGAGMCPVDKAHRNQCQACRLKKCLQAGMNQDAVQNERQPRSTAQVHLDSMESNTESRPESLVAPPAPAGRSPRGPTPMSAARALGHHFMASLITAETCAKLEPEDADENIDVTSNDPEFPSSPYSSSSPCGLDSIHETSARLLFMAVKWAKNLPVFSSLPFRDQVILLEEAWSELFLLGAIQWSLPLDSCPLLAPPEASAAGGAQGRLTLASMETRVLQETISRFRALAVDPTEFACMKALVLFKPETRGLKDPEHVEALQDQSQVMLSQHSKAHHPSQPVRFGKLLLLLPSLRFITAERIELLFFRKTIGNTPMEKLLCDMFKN
NR2E3 ag-2 – activates human photoreceptor nuclear receptor NR2E3. Q9Y5X4. GST-NR2E3/biotin-RetCOR TR-FRET, 1536-well. actives 0.12% (n = 320,000). inhibition of corepressor binding, % at 4.78 µM;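 active = percent inhibition above the cutoff of mean plus 3 SD of all tested compounds, set per screening campaign, cut at about 20% in these data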;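 note: 0% = DMSO wells and 100% = biotin wells as full block of FRET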
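Test system – NR2E3–RetCOR corepressor complex · Quantity – NR2E3 fusion 1.35 nM · Buffer or medium – Tris pH 7.5 · Incubation – Compound–protein incubation for 5 h at 4 °C · Technique – TR-FRET, Eu(K)-anti-GST donor, streptavidin-D2 acceptor, ex 340, em 617/671 nm · Evaluation – percent inhibition of 671/617 nm emission ratio versus biotin and DMSO controls · Plate – 1536-well format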
PG9 bind confirm – PG9 antibody binding, confirmed | shares compounds with PG9 binder | TR-FRET PG9 antibody binding, biochemical | inhibition, % at 6.7 µM | actives 90% (n = 1,500) | AID 651571; in the data active = inhibition above about 9%
PGV04 Ab binding – binds control antibody PGV04 in PG9 binder counter-screen. shares compounds with PG9 binder. TR-FRET PGV04 antibody-gp120 binding, biochemical. inhibition, % at 6.7 µM. actives 95% (n = 1,500). AID 651604; in the data active = inhibition above about 9.5%
* hit, by the source's call; . = no result shown. Only some compounds are listed: those with a hit (about 1.5% of all), similar ones and a draw of the others.

SMILES	PG9 binder	Rev-erbA mod	NR2E3 ag-1	NR2E3 ag-2	PG9 bind confirm	PGV04 Ab binding
CCCCN(C)C(=O)c1sc(=O)n(Cc2c(C)noc2C)c1C	-1.6	-5.5	10.5	.	.	.
COc1cc(/C=C/C(=O)OCC(=O)NCCc2ccccc2)cc(OC)c1OC	-0.3	-1.1	-8.2	-0.3	.	.
Cc1ccc(-c2nc3cccnc3s2)cc1NS(C)(=O)=O	9.2*	0.3	-53.5	0.5	29.3*	34.2*
CC(=O)C(C(C)=O)c1c(Cl)c(O)c(O)c2c(C(=O)c3ccccc3)coc12	11.6*	1.7	-36.3	3.3	18.1*	20.3*
CCCc1cc(=O)[nH]c(SCC(=O)N(CCOC)c2c(N)n(Cc3ccccc3)c(=O)[nH]c2=O)n1	-0.7	-2.3	-4.8	-2.7	.	.
C#C[C@]1(O)CCC2C3CCc4cc(O)ccc4C3CC[C@@]21C (stereo not given in full)	.	2.5	.	.	.	.
O=C(CSc1ccc2nnc(-c3cccc(F)c3)n2n1)N1CCCc2ccccc21	9.1*	1.4	7.5	2.7	18.5*	38.6*
CCOc1ccccc1-c1n[nH]c(=S)o1	10.6*	-3.2	-8.4	6.1	13.7*	19.2*
CCNC(=O)CSc1nc2sccc2c(=O)n1-c1ccccc1	0.6	2.8	-18.1	-1.0	.	.
COc1ccccc1NC(=O)c1ccc2nsnc2c1	-2.7	4.2	-51.3	1.1	.	.
CCOc1ccc2nc(SCC(=O)NNC(=O)c3ccco3)c(C)cc2c1	-0.7	2.2	16.9	1.7	.	.
O=C(Cn1c(=O)c2cccn2c2ccccc21)NCCc1ccccc1	10.6*	6.7	14.7	10.0	19.1*	27.4*
COCCCNC(=O)C[C@H]1C[C@@]2(C(=O)OC)C(=C[C@H](C(C)C)O[C@@H]2C2CC2)N(Cc2ccc(Cl)cc2Cl)C1=O	.	0.1	.	.	.	.
COC(=O)c1cc(-c2ccc(OC)c(OC)c2)c2c(=O)[nH]c(=O)n(C)c2n1	21.1*	7.4	9.6	4.5	21.3*	28.8*
O=c1[nH]c2cc(O)ccc2c2ccccc12	36.7*	-3.2	-9.9	.	38.5*	47.5*
CCOCCCn1c(SCC(=O)Nc2ccc(OC)cc2)nc2ccccc2c1=O	47.9*	4.2	-13.4	2.5	47.5*	54.7*
CCOc1ccc(NC(=O)COC(=O)c2ccc3c(c2)OCCO3)cc1	53.9*	3.9	20.7	1.4	48.3*	60.1*
CCOC(=O)c1cc2sc(C)cc2n1CC(=O)N(CC)CC	0.9	-1.7	-2.6	-0.3	.	.
Cc1ccnc(N2CCCC(C(=O)Nc3ccc(C)c(C)c3)C2)n1 (stereo not given)	39.4*	-0.5	-46.3	5.3	30.8*	42.3*
Cc1ccc(-n2c(SCC(N)=O)nc3c(c2=O)C2(CCCC2)Cc2ccccc2-3)cc1	10.9*	-2.5	-1.6	10.3	23.1*	32.4*
O=C(Nc1ccc(NS(=O)(=O)c2ccccc2)cc1)c1ccc(Cl)cc1	0.6	-4.0	7.6	-2.5	.	.
CCn1c2ccccc2c2cc(CN3CCN(S(=O)(=O)CC)CC3)ccc21	-2.0	8.7	.	0.4	.	.
C=CCN1C(=O)[C@@H](CC(=O)NCCC(C)C)[C@]2(C(=O)OCC)CCCCC/C=C/12	.	0.7	.	.	.	.
CCN(CC)CCCN1C(=O)C(=O)/C(=C(/O)c2ccc(Cl)cc2)C1c1ccccn1 (stereo not given)	9.0*	-3.9	3.8	1.3	13.2*	16.2*
C[C@H](O)[C@@H]1CN2CCc3c([nH]c4c(-c5ccc6c(c5)OCO6)cccc34)[C@@H]2C[C@@H]1N(C)C(=S)NCCc1ccccc1	.	-4.5	.	.	.	.
O=C(O)c1cccc(N2C(=O)c3cc4cccc(Br)c4cc3C2=O)c1	14.0*	5.5	-8.6	14.8	16.1*	21.6*
